{
  "source": "ChEMBL document CHEMBL4325899",
  "about": "“Synthesis and photocytotoxic activity of [1,2,3]triazolo[4,5-h][1,6]naphthyridines and [1,3]oxazolo[5,4-h][1,6]naphthyridines” (Eur J Med Chem, 2019)",
  "key": {"[1]": {"test_system": "HT-29", "experiment": "Phototoxicity against human HT-29 cells preincubated for 5 mins followed by compound washout and subsequent UV irradiation at 1.5 J/cm2 for 5 mins measured after 72 hrs by MTT assay", "assay_type": "functional, cell-based", "settings": "HT-29, light or radiation study", "summary_of_the_method": "(§1)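 Compounds were diluted in DMSO (0.5% final), applied in triplicate for 5 min, then washed out with PBS. After medium removal, cells were irradiated on ice for 5 min at 365 nm (1.5 J/cm²) and then kept 72 h at 37 °C. Viability was read by MTT at 540 nm and expressed relative to 0.5% DMSO controls given the same treatment. EC50 is the concentration killing 50%, as the mean ± SD of at least three experiments.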"}, "[2]": {"experiment": "Solubility of the compound in DMSO", "assay_type": "physicochemical"}, "[3]": {"test_system": "HT-29", "experiment": "Phototoxicity index, ratio of CC50 for human HT-29 cells to EC50 for human HT-29 cells under UV irradiation at 1.5 J/cm2"}, "[4]": {"test_system": "MCF7", "experiment": "Induction of mitochondrial dysfunction in human MCF7 cells assessed as organelles fusion at 2 uM after 120 mins in presence of UV irradiation by Mitotracker Orange CMTM-ROS staining-based confocal microscopic analysis", "assay_type": "functional, cell-based", "summary_of_the_method": "(§2)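 MCF7 cells (4x10⁵) were plated on glass slides for 24 h. They were then loaded with MitoTracker Orange CMTM-ROS (150 nM) for 45 min in phenol-red-free, serum-free medium, before 2 µM compound and UV photoactivation. Cells were fixed in 2% PFA 20 min or 2 h after UV and imaged confocally (ex 543 nm, em 560–620 nm). PMA (400 nM) served as ROS-inducer control.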"}, "[5]": {"experiment": "Dark toxicity against human HT-29 cells preincubated for 5 mins followed by compound washout and measured after 72 hrs by MTT assay", "assay_type": "cell-based", "summary_of_the_method": "(§3)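 Cells were plated and allowed to attach overnight. Compounds were diluted in DMSO (0.5% final), with each concentration in triplicate, and applied for 5 min. Cells were then washed in PBS and given fresh medium. Without irradiation, cells were held 72 h at up to 50 μM. MTT (5 mg/mL stock) was added for 4 h, crystals were dissolved in SDS/HCl overnight, and absorbance was read at 540 nm. CC50 is the concentration killing 50% of cells, taken as the mean of at least three experiments.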"}, "[6]": {"test_system": "MCF7", "experiment": "Induction of lysosomal activation in human MCF7 cells assessed as late apoptotis at 2 uM after 2 hrs in presence of UV irradiation by Lysotracker Green DND 26 staining-based confocal microscopic analysis", "assay_type": "functional, cell-based", "summary_of_the_method": "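MCF7 cells (4x10⁵) on glass slides were loaded with LysoTracker Green DND-26 (175 nM) for 45 min in phenol-red-free, serum-free medium, before 2 µM compound with or without UV activation. Cells were fixed in 2% PFA 20 min or 2 h after UV and imaged confocally (ex 488 nm, em 500–530 nm). Controls were untreated cells with and without irradiation, and cells given PMA (400 nM).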"}, "[7]": {"test_system": "MCF7", "experiment": "Cell cycle arrest in human MCF7 cells assessed as accumulation of cells at S phase at EC50 after 24 hrs under UV-irradiation by propidium iodide staining-based flow cytometric analysis (reference value: 24.7%)", "assay_type": "functional"}, "[8]": {"test_system": "A-375", "experiment": "Phototoxicity index, ratio of CC50 for human A375 cells to EC50 for human A375 cells under UV irradiation at 1.5 J/cm2"}, "[9]": {"test_system": "MCF7", "experiment": "Induction of mitochondrial dysfunction in human MCF7 cells assessed as perinuclear clustering at 2 uM after 20 mins in presence of UV irradiation by Mitotracker Orange CMTM-ROS staining-based confocal microscopic analysis", "assay_type": "functional, cell-based", "summary_of_the_method": "as §2"}, "[10]": {"experiment": "Dark toxicity against human MCF10A cells preincubated for 5 mins followed by compound washout and measured after 72 hrs by MTT assay", "assay_type": "cell-based, MCF-10A", "summary_of_the_method": "as §3"}, "[11]": {"test_system": "MCF7", "experiment": "Cell cycle arrest in human MCF7 cells assessed as accumulation of cells at G2/M phase at EC75 after 24 hrs under UV-irradiation by propidium iodide staining-based flow cytometric analysis (reference value: 26.3%)", "assay_type": "functional"}, "[12]": {"test_system": "MCF7", "experiment": "Cell cycle arrest in human MCF7 cells assessed as accumulation at G0/G1 phase at EC25 after 24 hrs under UV-irradiation by propidium iodide staining-based flow cytometric analysis (reference value: 44.2%)", "assay_type": "functional"}, "[13]": {"test_system": "MCF7", "experiment": "Cell cycle arrest in human MCF7 cells assessed as accumulation of cells at G0/G1 phase at EC75 after 24 hrs under UV-irradiation by propidium iodide staining-based flow cytometric analysis (reference value: 44.2%)", "assay_type": "functional"}, "[14]": {"test_system": "MCF-10A", "experiment": "Phototoxicity against human MCF10A cells preincubated for 5 mins followed by compound washout and subsequent UV irradiation at 1.5 J/cm2 for 5 mins measured after 72 hrs by MTT assay", "assay_type": "cell-based", "settings": "light or radiation study", "summary_of_the_method": "as §1"}, "[15]": {"test_system": "MCF7", "experiment": "Phototoxicity against human MCF7 cells preincubated for 5 mins followed by compound washout and subsequent UV irradiation at 1.5 J/cm2 for 5 mins measured after 72 hrs by MTT assay", "assay_type": "functional, cell-based", "settings": "MCF7, light or radiation study", "summary_of_the_method": "as §1"}, "[16]": {"test_system": "MCF7", "experiment": "Cell cycle arrest in human MCF7 cells assessed as accumulation of cells at subG1 phase at EC50 after 24 hrs under UV-irradiation by propidium iodide staining-based flow cytometric analysis (reference value: 4.8%)", "assay_type": "functional"}, "[17]": {"experiment": "Dark toxicity against human MCF7 cells preincubated for 5 mins followed by compound washout and measured after 72 hrs by MTT assay", "assay_type": "cell-based", "summary_of_the_method": "as §3"}, "[18]": {"experiment": "Dark toxicity against human A375 cells preincubated for 5 mins followed by compound washout and measured after 72 hrs by MTT assay", "assay_type": "cell-based, A-375", "summary_of_the_method": "as §3"}, "[19]": {"experiment": "Selectivity index, ratio of EC50 for human MCF10A cells under UV irradiation at 1.5 J/cm2 to EC50 for human A375 cells under UV irradiation at 1.5 J/cm2", "assay_type": "toxicity", "settings": "MCF10A cells versus A375 cells, read-out: Ratio EC50", "summary_of_the_method": "(§4)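 SI is the EC50 under irradiation in non-tumor MCF10A cells divided by the EC50 under irradiation in the tumor line. Both were MTT read-outs 72 h after 1.5 J/cm² at 365 nm.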"}, "[20]": {"experiment": "Phototoxicity index, ratio of CC50 for human MCF10A cells to EC50 for human MCF10A cells under UV irradiation at 1.5 J/cm2", "assay_type": "cell-based, MCF-10A", "settings": "read-out: Ratio CC50/EC50"}, "[21]": {"test_system": "MCF7", "experiment": "Cell cycle arrest in human MCF7 cells assessed as accumulation at subG1 phase at EC25 after 24 hrs under UV-irradiation by propidium iodide staining-based flow cytometric analysis (reference value: 4.8%)", "assay_type": "functional"}, "[22]": {"experiment": "Selectivity index, ratio of EC50 for human MCF10A cells under UV irradiation at 1.5 J/cm2 to EC50 for human MCF7 cells under UV irradiation at 1.5 J/cm2", "assay_type": "toxicity", "settings": "MCF10A cells versus MCF7 cells, read-out: Ratio EC50", "summary_of_the_method": "as §4"}, "[23]": {"test_system": "MCF7", "experiment": "Cell cycle arrest in human MCF7 cells assessed as accumulation at S phase at EC25 after 24 hrs under UV-irradiation by propidium iodide staining-based flow cytometric analysis (reference value: 24.7%)", "assay_type": "functional"}, "[24]": {"experiment": "Selectivity index, ratio of EC50 for human MCF10A cells under UV irradiation at 1.5 J/cm2 to EC50 for human HT-29 cells under UV irradiation at 1.5 J/cm2", "assay_type": "toxicity", "settings": "MCF10A cells versus HT-29 cells, read-out: Ratio EC50", "summary_of_the_method": "as §4"}, "[25]": {"experiment": "Drug localization in cytoplasm of human MCF7 cells at 2 uM measured after 30 to 60 mins by confocal microscopic analysis", "assay_type": "ADME, subcellular", "settings": "mcf7, 2 µM"}},
  "note": "Activity calls are given as the source filed them. The rule behind the calls is not given here.",
  "data": [
    {"compound": "COc1ccc(-c2nc3c(nc(C)c4ccc(-c5ccccc5)nc43)o2)cc1", "values": [
      {"measurement": "EC50", "setting": "[1]", "value": 12, "unit": "nM"},
      {"measurement": "solubility", "setting": "[2]", "value": "Soluble"},
      {"measurement": "Ratio CC50/EC50", "setting": "[3]", "value": ">4167"},
      {"measurement": "Activity", "setting": "[4]", "value": "Active"},
      {"measurement": "CC50 at 72 h", "setting": "[5]", "value": "> 50000", "unit": "nM"},
      {"measurement": "Activity", "setting": "[6]", "value": "Active"},
      {"measurement": "Activity", "setting": "[7]", "value": 25.6, "unit": "%"},
      {"measurement": "Ratio CC50/EC50", "setting": "[8]", "value": ">4545"},
      {"measurement": "Activity", "setting": "[9]", "value": "Active"},
      {"measurement": "CC50 at 72 h", "setting": "[10]", "value": "> 50000", "unit": "nM"},
      {"measurement": "Activity", "setting": "[11]", "value": 26.9, "unit": "%"},
      {"measurement": "Activity", "setting": "[12]", "value": 44.1, "unit": "%"},
      {"measurement": "Activity", "setting": "[13]", "value": 42.4, "unit": "%"},
      {"measurement": "EC50", "setting": "[14]", "value": 864, "unit": "nM"},
      {"measurement": "EC50", "setting": "[15]", "value": 10, "unit": "nM"},
      {"measurement": "Activity", "setting": "[16]", "value": 4.4, "unit": "%"},
      {"measurement": "CC50 at 72 h", "setting": "[17]", "value": "> 50000", "unit": "nM"},
      {"measurement": "CC50 at 72 h", "setting": "[18]", "value": "> 50000", "unit": "nM"},
      {"measurement": "selectivity ratio", "setting": "[19]", "value": 79},
      {"measurement": "selectivity ratio", "setting": "[20]", "value": "> 58"},
      {"measurement": "Activity", "setting": "[21]", "value": 4.3, "unit": "%"},
      {"measurement": "selectivity ratio", "setting": "[22]", "value": 86},
      {"measurement": "Activity", "setting": "[23]", "value": 24.8, "unit": "%"},
      {"measurement": "selectivity ratio", "setting": "[24]", "value": 72},
      {"measurement": "Drug uptake", "setting": "[25]", "value": "Active"}
    ]}
  ]
}
